Source: ChEMBL document CHEMBL1126899, “Nonpeptide angiotensin II antagonists derived from 1H-pyrazole-5-carboxylates and 4-aryl-1H-imidazole-5-carboxylates” (J Med Chem, 1993)
Blank lines part the entries; values can stand above or below the molecule they belong to. Calls of active or inactive are those of the source. The calls are words filed in the database; no cut-off is given here.

Legend:
[1] = biological target: T1, Type-1 angiotensin II receptor (Oryctolagus cuniculus, UniProt P34976); assay: Evaluation of Angiotensin II antagonistic activity by displacement of [125I]-Sar Ile-AII at the rabbit aorta Angiotensin II receptor, type 1; type: tissue-based
T1 sequence (P34976 whole entry): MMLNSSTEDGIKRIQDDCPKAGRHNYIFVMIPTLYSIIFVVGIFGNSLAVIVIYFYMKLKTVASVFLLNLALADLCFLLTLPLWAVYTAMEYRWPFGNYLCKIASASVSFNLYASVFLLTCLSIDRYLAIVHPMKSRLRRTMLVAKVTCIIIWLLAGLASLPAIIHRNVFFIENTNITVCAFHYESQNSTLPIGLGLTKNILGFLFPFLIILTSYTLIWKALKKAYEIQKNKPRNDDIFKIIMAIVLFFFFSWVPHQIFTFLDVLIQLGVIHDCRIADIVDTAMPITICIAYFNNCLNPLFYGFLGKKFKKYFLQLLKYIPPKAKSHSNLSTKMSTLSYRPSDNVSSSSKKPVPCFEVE
Method in brief: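 Rabbit aorta membranes, run without BSA. Competition against [¹²⁵I]Sar¹Ile⁸-AII, in duplicate tubes. Some values are means of two or more separate assays. Standard error is estimated at <30% of the mean.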

[2] = test system: Rattus norvegicus; assay: Time to produce onset of action for inhibition of pressor response in conscious, normotensive rats at 3 mg/kg iv (no. of animals treated); type: functional
Method in brief: (§1)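 Conscious male Sprague-Dawley rats (300–400 g), instrumented for iv dosing and arterial pressure. A single iv or po bolus of compound (PEG 400 for some oral doses), then repeated AII challenges at 0.1 μg/kg iv. […] Averaged from at least two rats unless noted.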

[3] = test system: Rattus norvegicus; assay: Peak percent inhibition of Angiotensin II pressor response in conscious, normotensive rats at 3 mg/kg iv (no. of animals treated); type: functional
Method in brief: (§2)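 Male Sprague-Dawley rats (300–400 g), conscious, catheterized for iv dosing and for arterial pressure and heart rate. Compound given iv or po; PEG 400 vehicle in some oral cases. AII 0.1 μg/kg iv boluses at set intervals afterward. % inhibition of the MAP rise was calculated at each time point, and the peak was taken. Averaged from at least two rats unless noted.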

[4] = test system: Rattus norvegicus; assay: Time to produce onset of action for inhibition of Angiotensin II pressor response in conscious, normotensive rats 1 at mg/kg iv; type: functional; method in brief: as §1
[5] = test system: Rattus norvegicus; assay: Peak percent inhibition of Angiotensin II pressor response in conscious, normotensive rats 1 at mg/kg iv; type: functional; method in brief: as §2
[6] = test system: Rattus norvegicus; assay: Time to produce onset of action for inhibition of Angiotensin II pressor response in conscious, normotensive rats at 0.1 mg/kg iv; type: functional; method in brief: as §1
[7] = test system: Rattus norvegicus; assay: Time to produce onset of action for inhibition of Angiotensin II pressor response in conscious, normotensive rats at 0.3 mg/kg po; type: functional; method in brief: as §1
[8] = test system: Rattus norvegicus; assay: Time to produce onset of action for inhibition of Angiotensin II pressor response in conscious, normotensive rats at 1 mg/kg po; type: functional; method in brief: as §1
[9] = test system: Rattus norvegicus; assay: Time to produce onset of action for inhibition of Angiotensin II pressor response in conscious, normotensive rats at 0.3 mg/kg iv; type: functional; method in brief: as §1
[10] = test system: Rattus norvegicus; assay: Peak percent inhibition of Angiotensin II pressor response in conscious, normotensive rats at 0.1 mg/kg po; type: functional; method in brief: as §2
[11] = test system: Rattus norvegicus; assay: Peak percent inhibition of Angiotensin II pressor response in conscious, normotensive rats at 0.1 mg/kg iv; type: functional; method in brief: as §2
[12] = test system: Rattus norvegicus; assay: Peak percent inhibition of Angiotensin II pressor response in conscious, normotensive rats at 0.3 mg/kg iv; type: functional; method in brief: as §2
[13] = test system: Rattus norvegicus; assay: Peak percent inhibition of Angiotensin II pressor response in conscious, normotensive rats at 1 mg/kg po; type: functional; method in brief: as §2
[14] = test system: Rattus norvegicus; assay: Peak percent inhibition of Angiotensin II pressor response in conscious, normotensive rats at 0.3 mg/kg po; type: functional; method in brief: as §2
[15] = test system: Rattus norvegicus; assay: Time to produce onset of action for inhibition of Angiotensin II pressor response in conscious, normotensive rats at 0.1 mg/kg po; type: functional; method in brief: as §1
[16] = test system: Rattus norvegicus; assay: Time to produce onset of action for inhibition of pressor response in conscious, normotensive rats 0.3 mg/kg po (no. of animals treated); type: functional; method in brief: as §1
[17] = test system: Rattus norvegicus; assay: Time to produce onset of action for inhibition of pressor response in conscious, normotensive rats at 0.3 mg/kg iv (no. of animals treated); type: functional; method in brief: as §1
[18] = test system: Rattus norvegicus; assay: Time to produce onset of action for inhibition of pressor response in conscious, normotensive rats at 1 mg/kg iv (no. of animals treated); type: functional; method in brief: as §1
[19] = test system: Rattus norvegicus; assay: Peak percent inhibition of Angiotensin II pressor response in conscious, normotensive rats at 0.3 mg/kg iv (no. of animals treated); type: functional; method in brief: as §2
[20] = test system: Rattus norvegicus; assay: Peak percent inhibition of Angiotensin II pressor response in conscious, normotensive rats at 0.3 mg/kg po (no. of animals treated); type: functional; method in brief: as §2
[21] = test system: Rattus norvegicus; assay: Peak percent inhibition of Angiotensin II pressor response in conscious, normotensive rats at 1 mg/kg iv (no. of animals treated); type: functional; method in brief: as §2
[22] = test system: Rattus norvegicus; assay: Peak percent inhibition of Angiotensin II pressor response in conscious, normotensive rats at 3 mg/kg po (no. of animals treated); type: functional; method in brief: as §2
[23] = test system: Rattus norvegicus; assay: Time to produce onset of action for inhibition of pressor response in conscious, normotensive rats at 3 mg/kg po (no. of animals treated); type: functional; method in brief: as §1
[24] = test system: Rattus norvegicus; assay: Time to produce onset of action for inhibition of Angiotensin II pressor response in conscious, normotensive rats at 0..3 mg/kg iv; type: functional; method in brief: as §1
[25] = test system: Rattus norvegicus; assay: Time to produce onset of action for inhibition of Angiotensin II pressor response in conscious, normotensive rats at 1 mg/kg iv; Not active; type: functional, organism-based; set-up: dose 1 mg/kg; method in brief: as §1
[26] = test system: Rattus norvegicus; assay: Peak percent inhibition of Angiotensin II pressor response in conscious, normotensive rats at 1 mg/kg iv; type: functional; method in brief: as §2
[27] = test system: Rattus norvegicus; assay: Time to produce onset of action for inhibition of pressor response in conscious, normotensive rats at 0.1 mg/kg iv (no. of animals treated); type: functional; method in brief: as §1
[28] = test system: Rattus norvegicus; assay: Time to produce onset of action for inhibition of pressor response in conscious, normotensive rats at 0.3 mg/kg po (no. of animals treated); type: functional; method in brief: as §1
[29] = test system: Rattus norvegicus; assay: Time to produce onset of action for inhibition of pressor response in conscious, normotensive rats at 1 mg/kg po (no. of animals treated); type: functional; method in brief: as §1
[30] = test system: Rattus norvegicus; assay: Peak percent inhibition of Angiotensin II pressor response in conscious, normotensive rats at 0.1 mg/kg iv (no. of animals treated); type: functional; method in brief: as §2
[31] = test system: Rattus norvegicus; assay: Peak percent inhibition of Angiotensin II pressor response in conscious, normotensive rats at 1 mg/kg po (no. of animals treated); type: functional; method in brief: as §2

SMILES: CCCc1nn(CC(F)(F)F)c(C(=O)O)c1Cc1ccc(-c2ccccc2-c2nn[nH]n2)cc1
IC50 [1]: 1.6 nM
Duration [6]: ~5 h
Duration [7]: >3 h
Duration [8]: >23 h
Duration [9]: >24 h
inhibition in vivo at 0.1 mg/kg [10]: 54%
inhibition in vivo at 0.1 mg/kg [11]: 62%
inhibition in vivo at 0.3 mg/kg [12]: 93%
inhibition in vivo at 1 mg/kg [13]: 75%
inhibition in vivo at 0.3 mg/kg [14]: 66%
Duration [15]: ~2 h

SMILES: CCCCc1nc(Cl)c(CO)n1Cc1ccc(-c2ccccc2-c2nnn[nH]2)cc1 [LOSARTAN]
Duration [16]: >3.5 h
Duration [17]: 5.5 h
Duration [18]: >6 h
inhibition in vivo at 0.3 mg/kg [19]: 52%
inhibition in vivo at 0.3 mg/kg [20]: 36%
inhibition in vivo at 1 mg/kg [21]: 78%
inhibition in vivo at 3 mg/kg [22]: 94%
Duration [23]: >4.5 h

SMILES: CCCCc1nn(-c2c(Cl)cccc2Cl)c(C(=O)OCC)c1Cc1ccc(-c2ccccc2-c2nn[nH]n2)cc1
Duration [25]: inactive
inhibition in vivo at 1 mg/kg [26]: 16%

SMILES: CCCCc1nc(Cl)c(C(=O)O)n1Cc1ccc(-c2ccccc2-c2nn[nH]n2)cc1 [CARBOXYLIC ACID METABOLITE]
Duration [27]: ~4 h
Duration [17]: >29 h
Duration [28]: 2.8 h
Duration [29]: >7 h
inhibition in vivo at 0.1 mg/kg [30]: 63%
inhibition in vivo at 0.3 mg/kg [19]: 100%
inhibition in vivo at 0.3 mg/kg [20]: 63%
inhibition in vivo at 1 mg/kg [31]: 72%

More lines, main results first:

IC50 [1]: 2.1 nM
SMILES: CCCCc1nc(-c2ccccc2)c(C(=O)O)n1Cc1ccc(-c2ccccc2-c2nn[nH]n2)cc1
Duration [2]: >24 h
inhibition in vivo at 3 mg/kg [3]: 100%

IC50 [1]: 2.9 nM
SMILES: CCCCc1nn(-c2ccccc2)c(C(=O)O)c1Cc1ccc(-c2ccccc2-c2nn[nH]n2)cc1
Duration [4]: >6 h
Inhibition [5]: 96%

IC50 [1]: 0.42 nM
SMILES: CCCc1nn(Cc2ccccc2)c(C(=O)O)c1Cc1ccc(-c2ccccc2-c2nn[nH]n2)cc1
Duration [24]: >24 h
Duration [7]: >4 h
Duration [8]: >23 h
inhibition in vivo at 0.3 mg/kg [12]: 95%
inhibition in vivo at 1 mg/kg [13]: 100%
inhibition in vivo at 0.3 mg/kg [14]: 82%
